Legend:
recombinant NEP = assay: ANP degradation by recombinant NEP; type: biochemical; conditions: MALDI-TOF
[1] = used to correct the oral dose; species and source not given; cited from earlier work
[2] = tested on: GLP-1R^–/– mice and GLP-1R^+/+ mice; type: in vivo; conditions: sacubitril at -30 min, AAs 34 mg oral
male C57BL/6JRj mice = assay: Oral amino acid challenge in male mice treated with sacubitril; type: in vivo; conditions: AA challenge, n = 6
Method in brief: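 Male C57BL/6JRj mice (~22 g) were acclimatized for at least 1 week. At –30 min they received sacubitril (0.7 nmol/g BW; DMSO stock diluted in PBS) or vehicle (PBS, 0.7% DMSO) by oral gavage. Amino acids (34 mg, Vamin solution) were gavaged at 0 min. Tail blood was sampled at 0, 10, 15, 30, 60 and 180 min for glucometer glucose and EDTA plasma. Plasma glucagon was measured by two-site enzyme immunoassay; L-amino acids and urea by kits.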

female C57BL/6JRj mice [3] = assay: Oral amino acid challenge in female mice treated with sacubitril, GRA or Ex9-39; type: in vivo; conditions: AAs 34 mg oral
Method in brief: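 Female C57BL/6JRj mice (n = 7-10) were fasted 3 h. They were pretreated with GRA vehicle or GRA (100 mg/kg oral) at –180 min, or Ex9-39 (100 µg i.p.) at –15 min. Sacubitril (oral gavage) or PBS/0.7% DMSO was given at –30 min. An amino-acid mixture (34 mg, oral gavage) followed at 0 min. Blood glucose was measured from tail bleeds by handheld glucometer at 0, 10, 15, 30, 60 and 180 min.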

NEP activity = target: T1, NEP activity (Mus musculus, UniProt Q61391); assay: Inhibition of NEP activity in mice by oral sacubitril; type: in vivo; conditions: sacubitril 0.7 nmol/g BW, oral gavage; data not shown
T1 sequence (Q61391 1-750): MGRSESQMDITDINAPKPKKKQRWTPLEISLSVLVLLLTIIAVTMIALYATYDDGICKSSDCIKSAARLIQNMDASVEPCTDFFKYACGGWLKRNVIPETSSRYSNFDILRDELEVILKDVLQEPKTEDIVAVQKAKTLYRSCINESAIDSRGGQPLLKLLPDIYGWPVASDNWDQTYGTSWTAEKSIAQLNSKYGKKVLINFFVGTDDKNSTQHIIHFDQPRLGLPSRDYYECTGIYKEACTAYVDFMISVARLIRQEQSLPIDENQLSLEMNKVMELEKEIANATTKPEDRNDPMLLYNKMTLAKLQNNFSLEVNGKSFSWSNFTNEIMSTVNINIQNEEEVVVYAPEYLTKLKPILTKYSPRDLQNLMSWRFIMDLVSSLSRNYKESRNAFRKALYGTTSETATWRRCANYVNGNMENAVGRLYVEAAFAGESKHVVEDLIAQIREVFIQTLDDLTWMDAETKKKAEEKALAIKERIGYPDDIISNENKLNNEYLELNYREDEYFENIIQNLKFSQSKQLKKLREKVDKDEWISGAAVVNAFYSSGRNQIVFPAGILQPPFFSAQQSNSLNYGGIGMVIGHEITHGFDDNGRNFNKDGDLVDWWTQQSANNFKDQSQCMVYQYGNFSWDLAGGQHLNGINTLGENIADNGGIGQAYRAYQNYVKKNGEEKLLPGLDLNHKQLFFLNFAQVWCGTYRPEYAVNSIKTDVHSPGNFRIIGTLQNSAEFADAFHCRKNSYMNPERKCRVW

female C57BL/6JRj mice [4] = assay: Female mice given water instead of amino acids; type: in vivo; conditions: sacubitril coadministered with vehicle, GRA or Ex9-39 vs these alone; n = 3
Method in brief: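 Female C57BL/6JRj mice were fasted 3 h with free water. They received GRA (100 mg/kg, oral gavage suspension) or its vehicle at –180 min, or Ex9-39 (100 µg i.p.) at –15 min. Sacubitril (0.7 nmol/g BW, oral gavage; DMSO diluted in PBS) or PBS/0.7% DMSO was given at –30 min, then water at 0 min. Retrobulbar blood was taken at 0–180 min for plasma glucagon by 2-site enzyme immunoassay.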

[5] = tested on: individuals with obesity and hypertension; assay: 8 weeks treatment, fasting plasma before and after; type: in vivo, human; conditions: amlodipine 10 mg once a day, n = 7, control group
Method in brief: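 Multicentre, randomized, double-blinded study in adults with hypertension and obesity. Participants received amlodipine 10 mg once daily (n = 7) or sacubitril/valsartan 194 mg/206 mg once daily (n = 7) for 8 weeks. Plasma was sampled after an overnight fast before and after treatment. Glucagon was measured by validated 2-site enzyme immunoassay and L-amino acids by a commercial kit.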

healthy young men = assay: Single dose of sacubitril/valsartan; type: in vivo, human; conditions: valsartan alone 206 mg; n = 3
Method in brief: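 Healthy men meeting the crossover-trial inclusion criteria (n = 3) received valsartan 206 mg 30 min before a solid mixed meal (42 g carbohydrate, 25 g fat, 26 g protein), or the meal alone, on separate occasions. Blood was drawn at –60, –15, 0, 30, 45, 90 and 180 min. Plasma glucagon was measured by validated 2-site enzyme immunoassay, and the postprandial response was expressed as incremental AUC.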

With atrial natriuretic peptide [ANP] the “degradation of ANP by NEP” value (recombinant NEP; positive control, recombinant NEP, Supplementary Fig. 2A and 2B) was “NEP cleavage resulted in the formation of a known substrate (m/z 2585)”.

With C[C@H](C[C@@H](Cc1ccc(-c2ccccc2)cc1)NC(=O)CCC(=O)O)C(=O)O [sacubitrilat] the “effect on NEP-induced ANP cleavage” value (recombinant NEP; sacubitrilat added) was “prevented by the addition of sacubitrilat”.

In the case of CCOC(=O)[C@H](C)C[C@@H](Cc1ccc(-c2ccccc2)cc1)NC(=O)CCC(=O)O [sacubitril], the bioavailability [1] is listed as 60%, the “plasma AA iAUC in GLP-1^–/– mice” value ([2]; mean ± SD, vehicle 255 ± 118, P = .05) is listed as 376 ± 67 and the “augmenting effect on AA-stimulated glucagon levels in GLP-1R^+/+ mice” value ([2]; time point 15 minutes, P = .02) is listed as “apparent only in littermate controls”. The “glucagon response to AAs in GLP-1R^–/– mice” value ([2]; vs vehicle) was “did not, however, increase the glucagon response to AAs”, the “blood glucose concentrations in response to an AA challenge in GLP-1R^–/– mice” value ([2]; vs vehicle, P = .03) was “increased blood glucose concentrations” and the “blood glucose or plasma concentrations of AAs, male mice” value (male C57BL/6JRj mice) was “without altering blood glucose or plasma concentrations of AAs”. The “plasma concentrations of glucagon, male mice” value (male C57BL/6JRj mice) was “increased plasma concentrations of glucagon”, the “plasma concentrations of urea, male mice” value (male C57BL/6JRj mice) was “did not increase plasma concentrations of urea” and the “plasma concentrations of glucagon, coadministration with Ex9-39 vs Ex9-39 alone” value (female C57BL/6JRj mice [3]; sacubitril 0.7 nmol/g BW + Ex9-39 100 µg) was “increased plasma concentrations of glucagon more”. For the same compound, the “plasma concentrations of amino acids vs vehicle” value (female C57BL/6JRj mice [3]; sacubitril 0.7 nmol/g BW oral) was “no effect on plasma concentrations of amino acids”, the “blood glucose concentrations in response to an AA challenge” value (female C57BL/6JRj mice [3]; sacubitril 0.7 nmol/g BW oral, vs vehicle) was “no significant increase” and the “inhibition of NEP activity in mice” value (NEP activity) was ~ 60%. The “plasma concentrations of glucagon, water instead of AAs” value (female C57BL/6JRj mice [4]) was “increased numerically”.

For CCOC(=O)C1=C(COCCN)NC(C)=C(C(=O)OC)C1c1ccccc1Cl (centres unmarked) [amlodipine], the “plasma concentrations of glucose, glucagon, or AAs, after vs before” value [5] was “no significant changes”.

With CCCCC(=O)N(Cc1ccc(-c2ccccc2-c2nnn[nH]2)cc1)[C@H](C(=O)O)C(C)C [valsartan] the “effect on postprandial plasma concentrations of glucagon vs control” value (healthy young men) was “no effect”.

Source: PMC8317634 (Journal of the Endocrine Society, 2021)
